# NF-kB neuron act: NF-kB expression increase, human neuronal cells | NF-kB reporter expression; hits give high values | fold change at 12.5 µM | 190,000 tested, 1.6% active; in the data active means fold change above about 3.3
# STAT1 activator: activators of IFN-gamma induced STAT1 signaling | NIH 3T3 STAT1-luciferase reporter, luminescence; 100% = IFN-gamma alone, no compound | activation (% of control), % at 5.5 µM | 200,000 tested, 2.6% active | AID 932;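 active means activation above the screen-wide mean activation plus 3 SD, cut at about 130% in these data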;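 further: raw ratio to IFN-gamma control signal so 100% means no change and 0% no light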
# Wee1 stabilizer: human Wee1 degradation inhibition, primary screen. P30291. HeLa Luc-Wee1K328M stability, luciferase luminescence; 100% = proteasome inhibitor MG132 effect. reporter increase, % at 5 µM. 220,000 tested, 1.2% active. AID 1321;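 active means activation above the mean of all tested compounds plus 3 SD, set per screening run, cut at about 8.8% in these data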;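 further: cells exposed to compound for 20 h before luminescence read; 0% = DMSO alone and 100% = MG132 at 30 µM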
# p97 inhibitor: blocks human p97 ATPase activity; inhibition, % at 8 µM; 220,000 tested, 0.42% active; recombinant p97 ATPase, Kinase-Glo ATP luminescence, 3 h; in the data active means inhibition above about 15%;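 further: 0% = DMSO vehicle and 100% = wells lacking enzyme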
# APP 5'UTR act: activates APP 5'UTR luciferase reporter; activation, % at 2 µM; AID 1276; 190,000 tested, 1% active; SH-SY5Y APP 5'UTR luciferase reporter, luminescence; zero percent = DMSO vehicle wells;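 active means activation above a set limit, based on mean plus 3 SD of controls, cut at about 140% in these data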
# Mdm2 ligase inh: blocks human Mdm2 ubiquitin ligase activity. Q00987. cell-based MDM2 ubiquitination luciferase reporter, 2 h; 0 = plate control, 100 = twice control, blank-subtracted. signal enhancement, % at 5 µM. 210,000 tested, 0.11% active. AID 1230;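 active means signal enhancement of 30% or more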;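 further: luminescence tracks abundance of the self-degrading MDM2-luciferase fusion protein; higher signal means inhibition of MDM2 E3 ligase activity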
# Target sequence (Q00987 whole entry, looked up, the tested form may be a part): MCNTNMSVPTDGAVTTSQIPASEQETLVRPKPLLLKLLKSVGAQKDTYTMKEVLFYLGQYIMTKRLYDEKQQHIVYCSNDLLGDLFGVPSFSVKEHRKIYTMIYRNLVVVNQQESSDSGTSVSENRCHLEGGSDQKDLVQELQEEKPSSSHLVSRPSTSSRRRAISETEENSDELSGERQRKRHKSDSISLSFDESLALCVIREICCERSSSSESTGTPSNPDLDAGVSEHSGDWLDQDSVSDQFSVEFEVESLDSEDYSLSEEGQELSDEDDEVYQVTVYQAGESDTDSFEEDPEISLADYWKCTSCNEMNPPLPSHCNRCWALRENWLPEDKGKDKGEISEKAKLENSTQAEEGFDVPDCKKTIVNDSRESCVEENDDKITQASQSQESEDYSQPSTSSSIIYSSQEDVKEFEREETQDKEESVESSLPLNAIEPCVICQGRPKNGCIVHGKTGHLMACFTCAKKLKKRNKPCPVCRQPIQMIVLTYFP
#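 System: stable MDM2–luciferase fusion reporter cells / Input: 2000 cells seeded into each well / Schedule: 4 h settle plus 2 h compound, 37 °C / Compound: single-point 5 µM / Buffer or medium: cells held in DMEM / Benchmarks: control and blank well means / Evaluation: percent signal gain over controls, blank-subtracted / Measured by: luciferase luminescence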
# Starred values were filed as active, the others as inactive; . = not tested or not shown. Hits are enriched below; roughly 4.6% of the tested compounds scored in any of these assays.
SMILES,NF-kB neuron act,STAT1 activator,Wee1 stabilizer,p97 inhibitor,APP 5'UTR act,Mdm2 ligase inh
O=C(NN=C1CCCCCCC1)c1ccccn1,1.8,119,4,6,170*,-7
O=C(O)Cn1cnc2ccccc2c1=O,1.3,102,9.6*,4,13,-6
CCn1c(COc2ccc(OC)cc2)nc2ccccc21,2,123,8.8*,1,15,-8
Oc1oc(-c2ccccc2)nc1/C=N/c1ccccn1,1.9,129*,3,2,73,-14
COc1cccc(NC(=O)COC(=O)c2nc3nccc(C)n3n2)c1,1.4,99,1,1,8,0
Cc1nnc(Oc2ccccc2)c2ccccc12,1.8,111,0,4,26,-9
COc1ccc(N2CCN(C(=O)CN(C3CCCCC3)S(C)(=O)=O)CC2)cc1,0.9,94,9.1*,1,-3,-48
Cc1cc(-c2n[nH]c(=S)n2CC(C)C)cs1,0.77,101,11*,6,20,-18
O=C(Nc1cccnc1)c1cc(-c2ccccc2)on1,1.2,106,-1,1,17,.
C/C(=N\NC(=O)COc1ccc(C(C)(C)C)cc1)c1ccc(N2CCOCC2)cc1,1.2,102,-1,4,-10,-8
Cc1ccccc1OCC(=O)OCC(=O)NCc1cccs1,1.1,101,-2,-6,22,-9
Fc1ccccc1-c1nc2ccccc2[nH]1,3.1,134*,2,-7,100,-11
COc1cc(/C=N/NC(=O)c2ccoc2C)cc(OC)c1O,1.1,135*,1,2,-2,-3
CCOC(=O)CSc1nnc(CNC(=O)c2ccc(OC)cc2)n1-c1ccc(OC)cc1,1.4,98,-1,-5,8,-30
C=CCNC(=S)/C(=C(\[O-])c1ccc(Cl)cc1)[n+]1ccccc1,.,.,5,15*,.,-14
N/C(=N\OC(=O)c1ccco1)c1cccc([N+](=O)[O-])c1,1.4,128,0,-1,38,2
CC1(C)Oc2ccccc2OC1(O)c1ccc2ccccc2n1 (stereo not drawn),0.85,99,-3,3,-7,5
C=C(C)Cn1cnc2c(oc3nc4c(cc32)CCCC4)c1=O,.,.,5,9,.,-10
C/C(=N\Nc1ccc([N+](=O)[O-])cc1)c1ccc2c(c1)OCO2,2.4,136*,-1,0,44,2
O=C(O)CSc1ccc2ccccc2n1,1.1,99,0,3,6,-17
CSc1ccc(C2c3[nH]c4ccccc4c3CCN2C(=O)c2cc(C)n(C)n2)cc1 (stereo not drawn),2.6,132*,2,-1,72,-10
Cc1ccc(OC(=O)C2c3ccccc3Oc3ccccc32)cc1C,4.6*,108,-3,3,21,-10
Cc1ccccc1Cn1nc(C)c(NC(=O)/C=C/c2cnn(C)c2)c1C,1.4,101,0,8,24,-28
Fc1ccc(-c2cnc(-c3cccs3)o2)cc1,1.8,142*,0,1,70,-19
COCCN(C(=O)CNC(=O)c1cccs1)C(C(=O)NC1CCCC1)c1cccs1 (stereo not drawn),0.95,102,9.8*,-3,9,-14
SMILES,NF-kB neuron act,STAT1 activator,Wee1 stabilizer,p97 inhibitor,APP 5'UTR act,Mdm2 ligase inh
CN(C)c1ccc(NC(=O)c2cccc(C(=O)Nc3ccc(N(C)C)cc3)n2)cc1,0.42,119,2,1,46,-10
Cc1ccc(/C=C/S(=O)(=O)NCC(=O)OCC(=O)N2CC(=O)Nc3ccccc32)cc1,.,.,-1,1,.,-8
CCOC(=O)c1ccc(-c2ccc(CO)o2)cc1,2.8,129*,1,0,70,-18
N=C1S/C(=C\c2ccc(-c3cccc(Cl)c3)o2)C(=O)N1c1nccs1,0.94,96,0,3,-36,36*
Cn1c(SCC(=O)N/N=C/c2ccc([N+](=O)[O-])s2)nnc1-c1ccc(Cl)cc1,1.2,102,1,4,-34,0
COc1cc(SC)ccc1C(=O)Nc1ccc2c(c1)OCCO2,4.6*,130*,4,-9,155*,-62
CCOc1ccc(C(=O)Nc2cccc(C(=O)O)c2)cc1Cl,6.2*,34,-5,8,76,-75
